In ChEMBL document CHEMBL1153848, “Design and synthesis of azolopyrimidoquinolines, pyrimidoquinazolines as anti-oxidant, anti-inflammatory and analgesic activities” (2009) one finds Activity and inhibition data, which are given here for 20 compounds.

Test [1] concerns Rattus norvegicus. The experiment in a line: Antiinflammatory activity in Sprague-Dawley rat assessed as protection against carrageenan-induced hind paw edema at 20 mg/kg, po administered 1 hr before carrageenan challenge measured after 3 hrs. The test is classed as functional. In outline: (§1)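 Adult female albino rats (150–180 g), fasted 18 h, six per group. Aqueous suspension in distilled water given orally at 20 mg/kg 1 h before subplantar injection of 0.1 mL 1% w/v carrageenan into the left hind paw. Vehicle controls got 0.5 mL water; diclofenac sodium 20 mg/kg po was the reference. Paw volume was measured by mercury plethysmometer before injection and hourly for 4 h. Inhibition = (Ec−Et)/Ec, with edema = (Vt−V0)/V0.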
(The carrageenan paw model is a standard test of acute inflammation.)

For test [2], the system named is Rattus norvegicus. Description: Antiinflammatory activity in Sprague-Dawley rat assessed as protection against carrageenan-induced hind paw edema at 20 mg/kg, po administered 1 hr before carrageenan challenge measured after 2 hrs. The test is classed as functional. A digest of the protocol:
as §1

Test [3] in a line: Antioxidant activity assessed as ABTS radical scavenging activity at 2 mM. The test is classed as functional. A digest of the protocol: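 ABTS radical scavenging, read as the fall in colour absorbance after MeOH/phosphate buffer (1:1) is added. % inhibition = (A_control − A_test)/A_control × 100. The negative control uses MeOH/phosphate buffer (1:1) in place of compound, the blank omits ABTS, and ascorbic acid is the positive control.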

A further test relates to Kidney. The experiment in a line: Antioxidant activity in Sprague-Dawley rat kidney assessed as inhibition of lipid peroxidation. The test is classed as functional, tissue-based.
For test [4], the system named is Rattus norvegicus. The experiment in a line: Antiinflammatory activity in Sprague-Dawley rat assessed as protection against carrageenan-induced hind paw edema at 20 mg/kg, po administered 1 hr before carrageenan challenge measured after 1 hr. The test is classed as functional. In outline:
as §1

The subject of test [5] is Mus musculus. The experiment in a line: Peripheral analgesic activity in Swiss albino mouse assessed as protection against acetic acid-induced writhing response at 20 mg/kg, po administered 30 mins before acetic acid challenge measured after 2 hrs relative to control. The test is classed as functional. A general note: In writhing tests, fewer writhes than in controls are read as antinociception.

In test [6] the test system is Mus musculus. The experiment in a line: Central analgesic activity in Swiss albino mouse assessed as thermal stimuli reaction time at 20 mg/kg, po after 30 mins by hot plate method. The test is classed as functional. A digest of the protocol:
(§2)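 Swiss mice of both sexes (25–30 g), six per group, on a hot plate held at 53 ± 0.5 °C. Latency was timed to hind-paw licking or jumping, with a 60 s cut-off. It was measured before dosing, then at 15, 30, 60 and 90 min after an oral aqueous suspension at 20 mg/kg. Controls were untreated; oral diclofenac sodium 20 mg/kg was the reference.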
(In general: In hot-plate and tail-flick tests a longer latency is read as antinociception.)

The subject of test [7] is Mus musculus. Description: Peripheral analgesic activity in Swiss albino mouse assessed as protection against acetic acid-induced writhing response at 20 mg/kg, po administered 30 mins before acetic acid challenge measured after 1 hr relative to control. The test is classed as functional.
Test [8] can be described thus: Antioxidant activity in Sprague-Dawley rat erythrocytes assessed as peroxyl radical-induced hemolysis after 1 hr. The test is classed as functional, Erythrocyte.
Test [9] deals with Mus musculus. The experiment in a line: Central analgesic activity in Swiss albino mouse assessed as thermal stimuli reaction time at 20 mg/kg, po after 60 mins by hot plate method. The test is classed as functional. In outline:
as §2

The test system of the next test is Brain. The experiment in a line: Antioxidant activity in Sprague-Dawley rat brain assessed as inhibition of lipid peroxidation. The test is classed as functional, tissue-based.
In test [10] the test system is Mus musculus. Description: Peripheral analgesic activity in Swiss albino mouse assessed as protection against acetic acid-induced writhing response at 20 mg/kg, po administered 30 mins before acetic acid challenge measured after 3 hrs relative to control. The test is classed as functional.
The subject of test [11] is Mus musculus. Description: Peripheral analgesic activity in Swiss albino mouse assessed as protection against acetic acid-induced writhing response at 20 mg/kg, po administered 30 mins before acetic acid challenge measured after 30 mins relative to control. The test is classed as functional.
The subject of test [12] is Mus musculus. The experiment in a line: Central analgesic activity in Swiss albino mouse assessed as thermal stimuli reaction time at 20 mg/kg, po after 90 mins by hot plate method. The test is classed as functional. In outline:
as §2

SMILES strings stand for the structures. Active and inactive are the calls of the source.

Consider `O=c1c2c(-c3ccc(Cl)cc3)c3c(nc2nc2sc4c(n12)ONC4c1ccccc1)/C(=C\c1ccc(Cl)cc1)CCC3` (stereo not drawn), for which the Activity in the test on Rattus norvegicus [1] worked out at 34.8%; with Rattus norvegicus [2], 57.1%; in the test with Rattus norvegicus [4] it was 49.6%; in the test on Mus musculus [5], 59.3%; with Mus musculus [6], 7.08 min; in the test with Mus musculus [7], 53%. Besides, the Activity in test [8] turned out to be 9.39%; in the test with Mus musculus [9], 9.52 min; in the test with Mus musculus [10], 36.5%; with Mus musculus [11], 46.7%; with Mus musculus [12] it was 12.68 min. In addition, in test [3], the inhibition is 33.3%. The outcome in the test with Kidney and with Brain was Active.
Take `COc1ccc(/C=c2\sc3nc4nc5c(c(-c6ccc(Cl)cc6)c4c(=O)n3c2=O)CCC/C5=C/c2ccc(Cl)cc2)cc1`: the inhibition in test [3] is 33.3%. Besides, the outcome in the test with Kidney and in the test on Brain was Active. The Activity in test [8] is given as 4.54%.
As to `CC(=O)CSc1nc2nc3c(c(-c4ccc(Cl)cc4)c2c(=O)[nH]1)CCC/C3=C/c1ccc(Cl)cc1`, in [3], the inhibition is 35.2%. The result in the test with Kidney and with Brain was Active. For the same compound, in test [8], the Activity amounted to 8.33%.
Take `NNc1nc2nc3c(c(-c4ccc(Cl)cc4)c2c(=O)[nH]1)CCC/C3=C/c1ccc(Cl)cc1`: the outcome with Kidney and with Brain was Active.
In the case of `CCSc1nc2nc3c(c(-c4ccc(Cl)cc4)c2c(=O)[nH]1)CCC/C3=C/c1ccc(Cl)cc1`, the inhibition in test [3] stood at 37%. The outcome with Kidney and in the test on Brain was Active. In addition, the Activity in [8] is 5.6%.
For the compound `CCSc1nc2nc3c(c(-c4ccc(Cl)cc4)c2c(=O)n1C)CCC/C3=C/c1ccc(Cl)cc1`, the inhibition in test [3] was 31.5%. Further, the outcome with Kidney and with Brain was Active. In addition, the Activity in [8] amounted to 5.3%.
With `CN(C)c1ccc(/C=c2\sc3nc4nc5c(c(-c6ccc(Cl)cc6)c4c(=O)n3c2=O)CCC/C5=C/c2ccc(Cl)cc2)cc1`, the inhibition in test [3] is 37%. In addition, the outcome with Kidney and with Brain was Active. Moreover, the Activity in test [8] stood at 7.27%.
Consider `CSc1nc2nc3c(c(-c4ccc(Cl)cc4)c2c(=O)n1C)CCC/C3=C/c1ccc(Cl)cc1`, for which the inhibition in test [3] was 31.5%. Also, the result in the test on Kidney and in the test with Brain was Active. The Activity in test [8] came to 4.09%.
As to `Nc1ccc(/C=C2/CCCc3c2nc2nc4sc5c(n4c(=O)c2c3-c2ccc(Cl)cc2)ONC5c2cccs2)cc1` (stereo not drawn), the inhibition in [3] came out at 29.6%. In addition, the result with Kidney and in the test with Brain was Active. For the same compound, the Activity in test [8] is listed as 4.64%.
Consider `C/C(=N/O)c1sc2nc3nc4c(c(-c5ccc(Cl)cc5)c3c(=O)n2c1C)CCC/C4=C/c1ccc(Cl)cc1`, for which, in [3], the inhibition came to 48.1%. The outcome in the test on Kidney and with Brain was Active. In addition, the Activity in test [8] is on record as 7.22%.
Turning to `Nc1ccc(/C=C2/CCCc3c2nc2nc4s/c(=C\c5cccs5)c(=O)n4c(=O)c2c3-c2ccc(N)cc2)cc1`, in [3], the inhibition came out at 25.9%. The outcome with Kidney and in the test on Brain was Active. Moreover, the Activity in [8] worked out at 6.36%.
For `COc1ccc(NC2NC(SC)=Nc3nc4c(c(-c5ccc(Cl)cc5)c32)CCC/C4=C/c2ccc(Cl)cc2)cc1` (stereo not drawn), the Activity amounted to 25.3% with Rattus norvegicus [1]; 42.3% in the test with Rattus norvegicus [2]; 39.8% in the test with Rattus norvegicus [4]; 49.3% in the test with Mus musculus [5]; 8.62 min in the test on Mus musculus [6]; 52% in the test with Mus musculus [7]. The Activity with Mus musculus [9] was determined as 9.06 min; with Mus musculus [10] it was 37.3%; with Mus musculus [11] it was 41.5%; in the test on Mus musculus [12], 9.22 min. The result in the test with Kidney and with Brain was Active.
For the compound `CSC1=Nc2nc3c(c(-c4ccc(Cl)cc4)c2C(N2CCNCC2)N1)CCC/C3=C/c1ccc(Cl)cc1` (stereo not drawn), the Activity in the test with Rattus norvegicus [1] is on record as 42%; with Rattus norvegicus [2], 52%; in the test with Rattus norvegicus [4], 43.1%; with Mus musculus [5], 49.4%; with Mus musculus [6], 7.93 min; in the test on Mus musculus [7], 50%. For the same compound, the Activity in the test with Mus musculus [9] was determined as 10.15 min; in the test with Mus musculus [10] it was 30.5%; in the test with Mus musculus [11] it was 49.5%; with Mus musculus [12], 11.5 min. Further, the outcome with Kidney and with Brain was Active.
On to `O=C(CSc1nc2nc3c(c(-c4ccc(Cl)cc4)c2c(=O)[nH]1)CCC/C3=C/c1ccc(Cl)cc1)c1ccccc1`, for which, in test [3], the inhibition amounted to 33.3%. Moreover, the result with Kidney and in the test with Brain was Active. Also, the Activity in test [8] stood at 6.51%.
As for `O=C([O-])Cc1ccccc1Nc1c(Cl)cccc1Cl.[Na+]` [DICLOFENAC SODIUM], the Activity with Rattus norvegicus [1] turned out to be 42%; in the test on Rattus norvegicus [2] it was 60.3%; in the test with Rattus norvegicus [4] it was 52.4%; in the test on Mus musculus [5], 62%; with Mus musculus [6], 10 min; in the test on Mus musculus [7], 55.2%. Also, the Activity in the test on Mus musculus [9] was 11.4 min; with Mus musculus [10] it was 39%; in the test on Mus musculus [11] it was 46%; in the test on Mus musculus [12], 13.2 min.
Take `O=c1[nH]c(=S)[nH]c2nc3c(c(-c4ccc(Cl)cc4)c12)CCC/C3=C\c1ccc(Cl)cc1`: the inhibition in test [3] stood at 44.4%. For the same compound, the outcome with Kidney and with Brain was Active. Further, the Activity in test [8] is given as 8.33%.
As to `CCSc1nc2nc3c(c(-c4ccc(Cl)cc4)c2c(=O)n1CC)CCC/C3=C/c1ccc(Cl)cc1`, the inhibition in [3] is 35.2%. For the same compound, the result in the test with Kidney and with Brain was Active. The Activity in test [8] amounted to 30.75%.
Regarding `COc1ccc(/C=C/C(=O)c2sc3nc4nc5c(c(-c6ccc(Cl)cc6)c4c(=O)n3c2C)CCC/C5=C/c2ccc(Cl)cc2)cc1`, in test [3], the inhibition was found to be 22.2%. The outcome in the test with Kidney and in the test with Brain was Active. The Activity in test [8] worked out at 5.9%.
As to `COc1ccc(C2NOc3c2sc2nc4nc5c(c(-c6ccc(Cl)cc6)c4c(=O)n32)CCC/C5=C/c2ccc(Cl)cc2)cc1` (stereo not drawn), the inhibition in test [3] was found to be 24.1%. Also, the outcome in the test with Kidney and in the test on Brain was Active. In test [8], the Activity worked out at 7.27%.
Take `CSC1=Nc2nc3c(c(-c4ccc(Cl)cc4)c2C(N2CCOCC2)N1)CCC/C3=C/c1ccc(Cl)cc1` (stereo not drawn): the Activity came out at 37.3% in the test on Rattus norvegicus [1]; 47.1% with Rattus norvegicus [2]; 39.2% with Rattus norvegicus [4]; 45.2% in the test with Mus musculus [5]; 8.65 min in the test with Mus musculus [6]; 47% in the test with Mus musculus [7]. In addition, the Activity with Mus musculus [9] came out at 10.98 min; in the test with Mus musculus [10], 27.8%; with Mus musculus [11], 45.2%; with Mus musculus [12], 11.12 min. Also, the result in the test with Kidney and with Brain was Active.

The term inhibition denotes the drop in the measured response relative to a control, in per cent.
